ChEMBL document CHEMBL5653605, “Reduced VEGF production, angiogenesis, and vascular regrowth contribute to the antitumor properties of dual mTORC1/mTORC2 inhibitors” (Cancer Res, 2011)
pIC50: −log10 of the molar value. Activity calls are given as the source filed them.

Key:
[1] = target: DNA-dependent protein kinase catalytic subunit (Homo sapiens, UniProt P78527); assay: Inhibition of DNA-PK (unknown origin) assessed as reduction in phosphorylated RPA32 level by cell based assay
[2] = tested on: Pancreatic islet cell carcinoma; assay: (§1) Antitumor activity against pancreatic islet cell carcinoma in RIP-Tag2 mouse assessed as reduction in VEGF production by measuring reduction in fluorescence in entire tumor at 75 mg/kg, po bid administered via gavage and measured after 1 day by immunohistochemical staining based confocal microscopic analysis relative to control; type: functional; parameters: scale not given: the % may be the effect or the level left
Summary of the method: (§2)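 Treatment began in RIP-Tag2 mice at 9–10 weeks: 75 mg/kg gavage BID for 1, 4 or 7 days, or 20 mg/kg ip QD for 7 days; vehicle Labrifil or water. Tissue fixed by vascular perfusion and 60–80 µm sections stained for VEGF with CD31. VEGF fluorescence intensity measured over whole tumor, tumor cells, or tumor vessels. 3–8 mice/group; ANOVA, Fisher PLSD.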

[3] = target: Phosphatidylinositol 4,5-bisphosphate 3-kinase catalytic subunit gamma isoform (Homo sapiens, UniProt P48736); assay: Inhibition of PI3Kgamma (unknown origin) in presence of ATP by HTRF assay
Sequence of Phosphatidylinositol 4,5-bisphosphate 3-kinase catalytic subunit gamma isoform (P48736 whole entry, canonical isoform): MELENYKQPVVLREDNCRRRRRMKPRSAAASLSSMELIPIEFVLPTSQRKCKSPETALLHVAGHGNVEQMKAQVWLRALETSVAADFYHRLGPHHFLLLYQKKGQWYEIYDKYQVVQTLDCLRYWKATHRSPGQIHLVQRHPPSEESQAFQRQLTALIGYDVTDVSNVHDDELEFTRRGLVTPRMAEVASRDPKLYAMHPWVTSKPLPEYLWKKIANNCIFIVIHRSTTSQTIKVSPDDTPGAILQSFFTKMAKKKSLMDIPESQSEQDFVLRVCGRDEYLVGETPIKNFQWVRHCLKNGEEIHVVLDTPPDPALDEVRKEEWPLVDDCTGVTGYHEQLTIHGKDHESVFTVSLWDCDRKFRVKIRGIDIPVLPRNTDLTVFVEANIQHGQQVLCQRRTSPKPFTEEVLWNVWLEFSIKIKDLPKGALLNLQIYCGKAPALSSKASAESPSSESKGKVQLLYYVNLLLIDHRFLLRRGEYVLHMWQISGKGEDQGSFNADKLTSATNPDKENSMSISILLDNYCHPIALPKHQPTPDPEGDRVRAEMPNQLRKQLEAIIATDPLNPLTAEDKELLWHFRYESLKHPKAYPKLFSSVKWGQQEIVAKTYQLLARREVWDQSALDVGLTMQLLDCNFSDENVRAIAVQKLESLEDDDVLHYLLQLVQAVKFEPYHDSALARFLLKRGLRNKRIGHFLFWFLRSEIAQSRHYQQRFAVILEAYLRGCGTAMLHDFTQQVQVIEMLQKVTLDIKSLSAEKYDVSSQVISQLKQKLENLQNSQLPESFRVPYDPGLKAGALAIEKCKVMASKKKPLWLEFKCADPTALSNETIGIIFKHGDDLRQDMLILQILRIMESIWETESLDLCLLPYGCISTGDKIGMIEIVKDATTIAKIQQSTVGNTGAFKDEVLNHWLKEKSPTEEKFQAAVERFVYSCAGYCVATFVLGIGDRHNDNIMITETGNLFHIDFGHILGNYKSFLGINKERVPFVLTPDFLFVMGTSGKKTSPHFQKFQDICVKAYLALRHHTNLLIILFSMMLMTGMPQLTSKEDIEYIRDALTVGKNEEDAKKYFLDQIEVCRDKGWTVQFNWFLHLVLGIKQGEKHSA
Summary of the method: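 PI3K activity by HTRF assay at […] ATP.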

[4] = tested on: Pancreatic islet cell carcinoma; assay: Antitumor activity against pancreatic islet cell carcinoma in RIP-Tag2 mouse assessed as reduction in cell proliferation at 75 mg/kg, po bid administered via gavage and measured after 7 days by immunohistochemistry analysis; type: functional, organism-based; settings: time 7.0 day
Summary of the method: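 RIP-Tag2 mice aged 9–10 weeks dosed by gavage BID for 7 days; vehicle Labrifil or water. Mice fixed by vascular perfusion, tumors cut into 60–80 µm sections. Proliferating cells stained for phospho-histone H3 and apoptotic cells for activated caspase-3. Sections imaged by fluorescence/confocal microscopy. Body weight checked daily, fluids given if loss exceeded 10%. 3–8 mice per group, SEM, ANOVA with Fisher PLSD.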

[5] = tested on: Pancreatic islet cell carcinoma; assay: Antivascular activity against pancreatic islet cell carcinoma in RIP-Tag2 mouse assessed as reduction in vascular sprouts at 75 mg/kg, po bid administered via gavage and measured after 7 days by immunohistochemical staining based fluorescence microscopic analysis relative to control; type: functional; parameters: scale not given: the % may be the effect or the level left; settings: time 7 day
Summary of the method: (§3)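 For 7 days, RIP-Tag2 mice, 9–10 weeks old, received 75 mg/kg gavage BID, 200 mg/kg gavage QD, or 20 mg/kg ip QD. Perfusion-fixed tumors cut at 60–80 µm and stained for CD31 and type IV collagen basement membrane. Vessel area density from fluorescence images with threshold 30–50; sprouts and empty basement membrane sleeves examined by confocal microscopy. 3–8 mice/group; ANOVA, Fisher PLSD.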

[6] = target: T1, Serine/threonine-protein kinase mTOR (Homo sapiens, UniProt P42345); assay: Inhibition of mTOR (unknown origin) assessed as reduction in 4E-BP1 phosphorylation by cell based assay
[7] = target: Proline-rich AKT1 substrate 1 (Homo sapiens) (UniProt Q96B36); assay: Inhibition of PRAS40 phosphorylation at Ser 246 residue in serum deprived/insulin stimulated human OVCAR-3 cells harboring PTEN and wild type PI3K preincubated for 2 hrs followed by insulin stimulation and measured immediately by Western blot analysis; type: cell-based; settings: dose 0.001-10 µM
[8] = Drug concentration in nu/nu CD-1 mouse plasma xenografted with human GEO cells at 75 mg/kg administered for 14 days and measured 8 hr post last dose; type: ADME, organism-based
Mus musculus = assay: In vivo inhibition of AKT phosphorylation in RIP-Tag2 mouse with pancreatic islet cell carcinoma 75 mg/kg, po bid administered via gavage and measured after 7 days by immunohistochemistry; type: functional, organism-based; settings: time 7.0 day
Summary of the method: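 RIP-Tag2 mice aged 9–10 weeks dosed 75 mg/kg BID by gavage for 7 days, vehicle Labrifil or water; perfusion fixation, 60–80 µm tumor sections immunostained for phospho-4E-BP1, phospho-Akt or phospho-S6K with CD31; fluorescence/confocal imaging; 3–8 mice per group.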

[9] = target: T1, Serine/threonine-protein kinase mTOR; assay: Inhibition of mTOR (unknown origin)
[10] = tested on: Pancreatic islet cell carcinoma; assay: Antivascular activity against pancreatic islet cell carcinoma in RIP-Tag2 mouse assessed as appearance of empty basement membrane sleeves at 75 mg/kg, po bid administered via gavage and measured after 7 days by immunohistochemical staining based fluorescence microscopic analysis; type: functional, organism-based; settings: time 7.0 day; summary of the method: as §3
[11] = target: RAC-alpha serine/threonine-protein kinase (Homo sapiens) (UniProt P31749); assay: Inhibition of AKT phosphorylation at Ser 473 site in serum deprived/insulin stimulated human OVCAR-3 cells harboring PTEN and wild type PI3K preincubated for 2 hrs followed by insulin stimulation and measured immediately by Western blot analysis; type: cell-based; settings: dose 0.001-10 µM
Sequence of RAC-alpha serine/threonine-protein kinase (Homo sapiens) (P31749 whole entry): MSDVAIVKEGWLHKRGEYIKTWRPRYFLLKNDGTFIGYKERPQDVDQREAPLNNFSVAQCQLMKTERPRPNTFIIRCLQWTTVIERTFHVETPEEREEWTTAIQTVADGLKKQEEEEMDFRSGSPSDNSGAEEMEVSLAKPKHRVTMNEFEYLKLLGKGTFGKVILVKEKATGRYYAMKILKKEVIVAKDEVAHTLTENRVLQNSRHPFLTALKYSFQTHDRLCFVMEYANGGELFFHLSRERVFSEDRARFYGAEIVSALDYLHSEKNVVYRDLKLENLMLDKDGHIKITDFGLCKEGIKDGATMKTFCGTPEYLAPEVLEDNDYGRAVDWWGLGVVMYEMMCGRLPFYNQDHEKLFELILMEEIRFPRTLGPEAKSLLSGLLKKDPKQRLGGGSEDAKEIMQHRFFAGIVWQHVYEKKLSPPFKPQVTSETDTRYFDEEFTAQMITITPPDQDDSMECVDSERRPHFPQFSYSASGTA

OVCAR-3 = assay: Inhibition of S6K at […] residues in serum deprived/insulin stimulated human OVCAR-3 cells harboring PTEN and wild type PI3K assessed as inhibition of s6 substrate phosphorylation at […] residue at 0.001 to 10 uM preincubated for 2 hrs followed by insulin stimulation and measured immediately by Western blot analysis; type: cell-based; settings: dose 0.001-10 µM
[12] = tested on: Pancreatic islet cell carcinoma; assay: Antitumor activity against pancreatic islet cell carcinoma in RIP-Tag2 mouse assessed as reduction in VEGF-A expression at 75 mg/kg, po bid administered via gavage and measured after 1 to 7 days by immunoprecipitation based densitometric analysis relative to control; type: functional; parameters: scale not given: the % may be the effect or the level left; settings: time 1-7 day
Summary of the method: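 VEGF in tumor lysates from treated RIP-Tag2 mice (9–10 weeks old at start; 75 mg/kg gavage BID or 20 mg/kg ip QD) measured with mouse angiogenesis antibody arrays, read as pixel density. 3–8 mice/group, SEM; ANOVA with Fisher PLSD.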

[13] = Inhibition of MAPK (unknown origin) signaling axis assessed as reduction in phosphorylated ERK1/2 level by cell based assay; settings: Homo sapiens
mTORC1 = mTORC1 (Homo sapiens, UniProt P42345); assay: Competitive inhibition of mTORC1 immunoprecipitated from human HeLa cells using His-tagged 4E-BP1 as substrate incubated for 30 mins in presence of ATP by chemiluminescence based ELISA
Summary of the method: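 Native mTORC1 or mTORC2 complex immunoprecipitated from HeLa lysates; kinase reaction run at 1 mM ATP.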

[14] = target: Epidermal growth factor receptor (Homo sapiens, UniProt P00533); assay: Inhibition of EGFR phosphorylation (unknown origin) by cell based assay
Sequence of Epidermal growth factor receptor (P00533 whole entry): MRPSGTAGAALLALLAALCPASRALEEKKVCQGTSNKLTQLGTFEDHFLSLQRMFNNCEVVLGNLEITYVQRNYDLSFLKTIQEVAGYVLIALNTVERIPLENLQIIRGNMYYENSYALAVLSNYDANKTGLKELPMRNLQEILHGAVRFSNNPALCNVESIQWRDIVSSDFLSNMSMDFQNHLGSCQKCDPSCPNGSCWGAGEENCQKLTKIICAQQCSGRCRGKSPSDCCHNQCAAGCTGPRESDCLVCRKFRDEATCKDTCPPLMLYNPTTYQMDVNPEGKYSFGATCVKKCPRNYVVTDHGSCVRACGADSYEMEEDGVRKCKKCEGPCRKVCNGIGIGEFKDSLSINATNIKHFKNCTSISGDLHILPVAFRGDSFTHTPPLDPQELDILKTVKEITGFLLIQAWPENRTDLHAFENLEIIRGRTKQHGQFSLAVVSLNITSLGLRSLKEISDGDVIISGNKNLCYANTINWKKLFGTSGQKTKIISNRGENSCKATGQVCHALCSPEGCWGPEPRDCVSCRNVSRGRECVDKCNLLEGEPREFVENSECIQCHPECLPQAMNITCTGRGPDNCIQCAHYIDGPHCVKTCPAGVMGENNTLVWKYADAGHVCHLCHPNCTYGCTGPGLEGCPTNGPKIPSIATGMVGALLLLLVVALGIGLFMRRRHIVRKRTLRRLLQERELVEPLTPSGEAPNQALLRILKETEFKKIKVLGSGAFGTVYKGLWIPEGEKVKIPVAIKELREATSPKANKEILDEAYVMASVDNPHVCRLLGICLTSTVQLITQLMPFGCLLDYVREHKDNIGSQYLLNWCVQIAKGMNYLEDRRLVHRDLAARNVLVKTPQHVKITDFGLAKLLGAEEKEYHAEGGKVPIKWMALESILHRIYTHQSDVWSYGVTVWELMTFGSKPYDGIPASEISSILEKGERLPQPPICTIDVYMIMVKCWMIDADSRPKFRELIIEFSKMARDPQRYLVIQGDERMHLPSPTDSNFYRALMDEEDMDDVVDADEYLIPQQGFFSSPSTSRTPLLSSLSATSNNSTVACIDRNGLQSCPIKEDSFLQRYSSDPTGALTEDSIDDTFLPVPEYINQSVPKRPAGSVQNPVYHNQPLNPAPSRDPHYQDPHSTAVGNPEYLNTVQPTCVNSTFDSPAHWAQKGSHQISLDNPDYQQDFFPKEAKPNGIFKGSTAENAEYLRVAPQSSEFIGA

[15] = target: Vascular endothelial growth factor receptor 2 (Homo sapiens, UniProt P35968); assay: Inhibition of VEGFR2 phosphorylation (unknown origin) by cell based assay
Sequence of Vascular endothelial growth factor receptor 2 (P35968 whole entry): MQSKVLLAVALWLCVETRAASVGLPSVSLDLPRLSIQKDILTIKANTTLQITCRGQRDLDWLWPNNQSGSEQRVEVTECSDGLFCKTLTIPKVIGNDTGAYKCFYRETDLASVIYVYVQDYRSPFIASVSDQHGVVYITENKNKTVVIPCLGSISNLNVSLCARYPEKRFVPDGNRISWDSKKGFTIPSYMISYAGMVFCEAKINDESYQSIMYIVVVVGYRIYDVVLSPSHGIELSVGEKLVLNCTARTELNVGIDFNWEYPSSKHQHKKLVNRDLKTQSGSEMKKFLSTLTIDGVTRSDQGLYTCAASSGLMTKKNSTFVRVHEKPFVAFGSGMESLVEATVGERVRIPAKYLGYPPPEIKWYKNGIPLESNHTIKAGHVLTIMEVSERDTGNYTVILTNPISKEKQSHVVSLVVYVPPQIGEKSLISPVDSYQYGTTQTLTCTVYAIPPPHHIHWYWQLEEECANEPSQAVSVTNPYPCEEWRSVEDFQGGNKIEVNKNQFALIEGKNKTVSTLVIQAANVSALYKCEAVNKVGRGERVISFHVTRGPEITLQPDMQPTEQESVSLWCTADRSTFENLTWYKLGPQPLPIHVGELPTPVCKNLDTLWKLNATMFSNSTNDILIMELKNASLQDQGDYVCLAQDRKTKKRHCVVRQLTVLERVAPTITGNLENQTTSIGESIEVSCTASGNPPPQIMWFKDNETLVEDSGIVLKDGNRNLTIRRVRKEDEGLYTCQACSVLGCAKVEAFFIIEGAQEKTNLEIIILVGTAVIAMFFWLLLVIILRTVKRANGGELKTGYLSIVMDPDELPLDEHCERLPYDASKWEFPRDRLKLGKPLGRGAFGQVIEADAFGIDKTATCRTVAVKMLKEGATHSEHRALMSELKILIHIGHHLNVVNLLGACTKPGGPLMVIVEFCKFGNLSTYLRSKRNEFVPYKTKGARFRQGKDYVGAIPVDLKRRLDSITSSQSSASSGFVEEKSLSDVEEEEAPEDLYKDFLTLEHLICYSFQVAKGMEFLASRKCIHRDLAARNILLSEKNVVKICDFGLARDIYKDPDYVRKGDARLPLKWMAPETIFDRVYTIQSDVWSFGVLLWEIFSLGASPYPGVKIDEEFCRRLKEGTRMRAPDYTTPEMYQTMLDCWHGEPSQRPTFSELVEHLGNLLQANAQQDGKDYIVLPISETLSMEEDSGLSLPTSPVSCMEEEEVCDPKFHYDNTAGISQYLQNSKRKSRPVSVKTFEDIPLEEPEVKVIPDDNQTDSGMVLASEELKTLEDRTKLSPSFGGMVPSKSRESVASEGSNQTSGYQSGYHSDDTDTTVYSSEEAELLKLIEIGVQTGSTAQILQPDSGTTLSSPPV

[16] = target: Mitogen-activated protein kinase 10 (Homo sapiens) (UniProt P53779); assay: Inhibition of JNK3 (unknown origin)
Sequence of Mitogen-activated protein kinase 10 (Homo sapiens) (P53779 whole entry): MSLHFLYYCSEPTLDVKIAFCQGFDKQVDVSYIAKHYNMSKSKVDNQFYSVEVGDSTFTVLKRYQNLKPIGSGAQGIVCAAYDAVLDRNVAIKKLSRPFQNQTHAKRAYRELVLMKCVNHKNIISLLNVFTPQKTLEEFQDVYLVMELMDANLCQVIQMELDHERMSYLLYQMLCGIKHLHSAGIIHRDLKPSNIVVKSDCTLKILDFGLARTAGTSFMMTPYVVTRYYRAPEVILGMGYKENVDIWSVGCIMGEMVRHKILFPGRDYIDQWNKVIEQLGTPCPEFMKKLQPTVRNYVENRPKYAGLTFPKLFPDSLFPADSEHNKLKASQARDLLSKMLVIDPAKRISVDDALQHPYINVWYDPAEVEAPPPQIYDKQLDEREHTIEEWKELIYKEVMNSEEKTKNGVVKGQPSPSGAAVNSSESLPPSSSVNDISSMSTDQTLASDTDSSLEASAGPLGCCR

[17] = target: Proto-oncogene tyrosine-protein kinase receptor Ret (Homo sapiens) (UniProt P07949); assay: Inhibition of RET (unknown origin) at 3 uM by Ambit Kinomescan assay relative to control
[18] = tested on: Pancreatic islet cell carcinoma; assay: as §1, with “4 days” for “1 day”; type: functional; parameters: scale not given: the % may be the effect or the level left; settings: time 4 day; summary of the method: as §2
[19] = tested on: Pancreatic islet cell carcinoma; assay: Antivascular activity in pancreatic islet cell carcinoma in RIP-Tag2 mouse assessed as suppression of tumor regrowth by measuring reduction in vessel density at 75 mg/kg, po bid administered via gavage pretreated with OSI-930 for 7 days at 200 mg/kg, po followed by compound administration and measured after 4 days (reference value: 18%); type: functional; parameters: scale not given: the % may be the effect or the level left; settings: time 4 day
Summary of the method: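 10-week-old RIP-Tag2 mice given OSI-930 200 mg/kg QD by gavage for 7 days, then 75 mg/kg BID by gavage for 4 days. Mice fixed by vascular perfusion; 60–80 µm tumor sections immunostained for endothelial cells; vessel area density from fluorescence images at threshold 30–50. 3–8 mice per group; ANOVA with Fisher PLSD.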

[20] = tested on: Pancreatic islet cell carcinoma; assay: as §1, with “7 days” for “1 day”; type: functional; parameters: scale not given: the % may be the effect or the level left; settings: time 7 day; summary of the method: as §2

pIC50 [1]: < 4.40
pIC50 [3]: 6.34
pIC50 [6]: 5.96
inhibition [7]: Dose-Dependent Effect
concentration at 344 h [8]: 13.2 µM
pIC50 [9]: 7.96
inhibition [11]: Dose-Dependent Effect
pIC50 [13]: < 4.40
pIC50 (mTORC1): 7.54
pIC50 [14]: < 4.40
pIC50 [15]: < 4.40
inhibition [16]: Active
inhibition [17]: > 90%
SMILES: Nc1nccn2c1c(-c1cc3cccc(Cl)c3[nH]1)nc2[C@H]1CC[C@H](C(=O)O)CC1
Activity [2]: 12%
Activity [4]: Active
Activity [5]: 54%
inhibition (Mus musculus): Active
Activity [10]: inactive
inhibition (OVCAR-3): Active
Activity [12]: 72%
Activity [18]: 48%
Activity [19]: 40%
Activity [20]: 45%
